Published values of several laboratories.
Compare with care: the assays were run in different laboratories.
Target: Rho-associated protein kinase 1 (ROCK1, Homo sapiens, UniProt Q13464)

| Structure (SMILES) | assay | setting | endpoint | result |
| --- | --- | --- | --- | --- |
| COc1ccc2oc(-c3ccc4nc(N)oc4c3)c/c(=N\c3ccccc3NC(=O)CCN)c2c1 | binding | 1 µM | remaining binding | 106% |
| Cc1cc(-c2ccnc3[nH]cc(F)c23)cc(F)c1[C@@]1(O)[C@H](C)CN(C(=O)CN)C[C@@H]1C | enzyme activity, inhibitor | 15 nM | remaining activity | 48.7% |
| CO[C@@H]1[C@H](N(C)C(=O)c2ccccc2)C[C@H]2O[C@]1(C)n1c3ccccc3c3c4c(c5c6ccccc6n2c5c31)C(=O)NC4 | enzyme activity, inhibitor | 1 µM | inhibition | 43% |
| Cc1cc(O)c(-c2ccc([C@@H](C)CN(C)C)cc2)c2c1[nH]c(=O)c1sccc12 | enzyme activity, inhibitor | 0.1 µM | inhibition | -3.74% |
| C=CC(=O)N1CCC[C@@H](n2nc(-c3ccc(Oc4ccccc4)cc3)c3c(N)ncnc32)C1 | enzyme activity, inhibitor | 1 µM | inhibition | 26% |
| C[C@H]1CC[C@H](n2c3cnccc3c3cnc(Nc4ccc5c(n4)CCN(C(=O)CO)C5)nc32)CC1 | cell-free assay | 1 µM | remaining signal | 100% |
| CCCCC(=O)Nc1ccc(-c2ccc3ncn(CCC)c(=O)c3c2)cn1 | binding, competition with immobilised ligand | 0.5 µM | remaining binding | 100% |
| CN1CCN(C(=O)c2ccc(NC(=O)Nc3ccc(N(C)c4ccnc(Nc5ccc(CS(C)(=O)=O)cc5)n4)cc3)cc2)CC1 | binding | 1 µM | remaining binding | 17% |
| Cc1cc(-c2ccnc3[nH]cc(F)c23)cc(F)c1[C@@]1(O)[C@H](C)CN(C2CCS(=O)(=O)CC2)C[C@@H]1C | enzyme activity, inhibitor | 0.1 µM | remaining activity | 7.04% |
